Results: ChEMBL document CHEMBL1145465, “PhoU is a persistence switch involved in persister formation and tolerance to multiple antibiotics and stresses in Escherichia coli” (2007)
Converted amounts (≈) assume the structure as drawn. The source made the active and inactive calls. The calls are words filed in the database; no cut-off is given here.

Assays:
Escherichia coli [1] = experiment: Antibacterial activity against Escherichia coli K12 containing PhoU mutant assessed as bacterial killing log phase at 3 ug/ml after 6 days; format: functional
Escherichia coli [2] = experiment: Antibacterial activity against Escherichia coli K12 PhoU wild type W3110 assessed as cell count in log phase at […] after 6 days; format: functional, organism-based
Escherichia coli [3] = experiment: Antibacterial activity against Escherichia coli K12 containing PhoU mutant assessed as bacterial killing stationary phase at 2 mg/ml after 6 days
Escherichia coli [4] = experiment: Antibacterial activity against Escherichia coli K12 PhoU wild type W3110 assessed as cell count in stationary phase at 2 mg/ml after 6 days
Escherichia coli [5] = experiment: Antibacterial activity against Escherichia coli K12 mutant JHU313 containing plasmid vector at 25 ug/ml after 48 hrs by disc diffusion method; format: functional
How it was run: (§1)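 Kirby-Bauer paper-disc assay: log-phase E. coli (10⁸ bacteria) grown in LB broth, spread on LB agar for confluent growth; 7 mm nitrocellulose discs soaked with antibiotic solution at the listed concentration (μg/ml) placed on surface; incubated 37°C for 48 h; diameter of growth-inhibition zone measured in mm. Strain is the phoU transposon mutant transformed by electroporation with empty vector control.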

Escherichia coli [6] = experiment: Antibacterial activity against Escherichia coli K12 PhoU wild type W3110 at 25 ug/ml after 48 hrs by disc diffusion method; format: functional
How it was run: (§2)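 Kirby-Bauer disc assay. Log-phase LB broth culture (10⁸ bacteria) was spread on LB agar for confluent growth. 7 mm nitrocellulose discs soaked in antibiotic solution at the listed concentration were placed on the agar. Inhibition zone diameter (mm) was measured after 48 h at 37°C.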

Escherichia coli [7] = experiment: Antibacterial activity against Escherichia coli K12 PhoU wild type W3110 at 12.5 ug/ml after 48 hrs by disc diffusion method; format: functional; how it was run: as §2
Escherichia coli [8] = experiment: Antibacterial activity against Escherichia coli K12 mutant JHU313 containing plasmid vector at 50 ug/ml after 48 hrs by disc diffusion method; format: functional; how it was run: as §1
Escherichia coli [9] = experiment: Antibacterial activity against Escherichia coli K12 PhoU wild type W3110 at 50 ug/ml after 48 hrs by disc diffusion method; format: functional; how it was run: as §2
Escherichia coli [10] = experiment: Antibacterial activity against Escherichia coli K12 mutant JHU313 containing plasmid PhoU at 50 ug/ml after 48 hrs by disc diffusion method; format: functional
How it was run: (§3)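 Kirby-Bauer disc assay: log-phase LB culture was spread on LB agar for confluent growth. 7-mm nitrocellulose discs were soaked in antibiotic at the listed concentration and placed on the agar. After 48 h at 37°C, the diameter of the inhibition zone was measured in mm.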

Escherichia coli [11] = experiment: Antibacterial activity against Escherichia coli K12 mutant JHU313 containing plasmid vector at 12.5 ug/ml after 48 hrs by disc diffusion method; format: functional; how it was run: as §3
Escherichia coli [12] = experiment: Antibacterial activity against Escherichia coli K12 mutant JHU313 at 25 ug/ml after 48 hrs by disc diffusion method; format: functional; how it was run: as §3
Escherichia coli [13] = experiment: Antibacterial activity against Escherichia coli K12 mutant JHU313 containing plasmid PhoU at 12.5 ug/ml after 48 hrs by disc diffusion method; format: functional; how it was run: as §3
Escherichia coli [14] = experiment: Antibacterial activity against Escherichia coli K12 mutant JHU313 at 50 ug/ml after 48 hrs by disc diffusion method; format: functional; how it was run: as §3
Escherichia coli [15] = experiment: Antibacterial activity against Escherichia coli K12 mutant JHU313 at 12.5 ug/ml after 48 hrs by disc diffusion method; format: functional; how it was run: as §3
Escherichia coli [16] = experiment: Antibacterial activity against Escherichia coli K12 mutant JHU313 containing plasmid PhoU at 25 ug/ml after 48 hrs by disc diffusion method; format: functional; how it was run: as §3
Escherichia coli [17] = experiment: Antibacterial activity against Escherichia coli K12 mutant JHU313 containing plasmid vector after 16 hrs by serial dilution method; format: functional; details: K12, 16 h
How it was run: (§4)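 Twofold serial antibiotic dilutions in LB broth were seeded with 10⁶–10⁷ bacteria/ml from log-phase culture and incubated 16 h at 37°C. MIC was taken as the lowest concentration with no visible growth. MBC was taken as the concentration giving a 100-fold CFU drop from the inoculum.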

Escherichia coli [18] = experiment: Antibacterial activity against Escherichia coli K12 PhoU wild type W3110 at 1 ug/ml after 48 hrs by disc diffusion method
Escherichia coli [19] = experiment: Antibacterial activity against Escherichia coli K12 mutant JHU313 containing plasmid vector at 2 ug/ml after 48 hrs by disc diffusion method; format: functional; how it was run: as §3
Escherichia coli [20] = experiment: Antibacterial activity against Escherichia coli K12 PhoU wild type W3110 after 16 hrs by serial dilution method; format: functional; details: K12, 16 h
How it was run: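 Serial twofold antibiotic dilutions in LB broth; log-phase inoculum 10⁶ to 10⁷ bacteria/ml; 16 h at 37°C. MIC was the lowest concentration with no visible growth. MBC was the concentration giving a 100-fold CFU drop below the seeded inoculum.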

Escherichia coli [21] = test system: Escherichia coli
Escherichia coli [22] = experiment: Antibacterial activity against Escherichia coli K12 mutant JHU313 at 0.5 ug/ml after 48 hrs by disc diffusion method; format: functional; how it was run: as §3
Escherichia coli [23] = experiment: Antibacterial activity against Escherichia coli K12 mutant JHU313 containing plasmid PhoU at 0.5 ug/ml after 48 hrs by disc diffusion method; format: functional; how it was run: as §3
Escherichia coli [24] = experiment: Antibacterial activity against Escherichia coli K12 mutant JHU313 containing plasmid PhoU at 2 ug/ml after 48 hrs by disc diffusion method; format: functional; how it was run: as §3
Escherichia coli [25] = experiment: Antibacterial activity against Escherichia coli K12 mutant JHU313 at 2 ug/ml after 48 hrs by disc diffusion method; format: functional; how it was run: as §3
Escherichia coli [26] = experiment: Antibacterial activity against Escherichia coli K12 PhoU wild type W3110 at 2 ug/ml after 48 hrs by disc diffusion method; format: functional
How it was run: (§5)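 Kirby-Bauer disc assay. Log-phase LB culture (10⁸ bacteria) was spread for confluent growth on LB agar. 7 mm nitrocellulose discs soaked in antibiotic at the listed concentrations were laid on the agar. Inhibition zone diameter (mm) was measured after 48 h at 37°C.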

Escherichia coli [27] = experiment: Antibacterial activity against Escherichia coli K12 mutant JHU313 containing plasmid PhoU after 16 hrs by serial dilution method; format: functional; details: K12, 16 h; how it was run: as §4
Escherichia coli [28] = experiment: Antibacterial activity against Escherichia coli K12 mutant JHU313 after 16 hrs by serial dilution method; format: functional; details: K12, 16 h; how it was run: as §4
Escherichia coli [29] = experiment: Antibacterial activity against Escherichia coli K12 PhoU wild type W3110 at 0.5 ug/ml after 48 hrs by disc diffusion method; format: functional; how it was run: as §5
Escherichia coli [30] = experiment: Antibacterial activity against Escherichia coli K12 mutant JHU313 containing plasmid vector at 0.5 ug/ml after 48 hrs by disc diffusion method; format: functional; how it was run: as §3
Escherichia coli [31] = test system: Escherichia coli; remark: listed apart in the source
Escherichia coli [32] = test system: Escherichia coli; remark: listed apart in the source

In the case of `NC(=O)c1cnccn1` [PYRAZINAMIDE], the CFU (Escherichia coli [1]) is reported as 1 10^6/ml, the Activity (Escherichia coli [2]) is reported as “Active” and the Activity (Escherichia coli [3]) is reported as “Active”. The CFU (Escherichia coli [4]) was 6.7 10^6/ml.
`CN(C)[C@@H]1C(O)=C(C(N)=O)C(=O)[C@@]2(O)C(O)=C3C(=O)c4c(O)cccc4[C@@](C)(O)[C@H]3C[C@@H]12` [TETRACYCLINE] was tested, and the inhibition zone (IZ) (Escherichia coli [5]) was 34 mm, the inhibition zone (IZ) (Escherichia coli [6]) was 23 mm and the inhibition zone (IZ) (Escherichia coli [7]) was 22 mm. It also gave an inhibition zone (IZ) (Escherichia coli [8]) of 34 mm, an inhibition zone (IZ) (Escherichia coli [9]) of 23 mm and an inhibition zone (IZ) (Escherichia coli [10]) of 32 mm. The inhibition zone (IZ) (Escherichia coli [11]) was 34 mm, the inhibition zone (IZ) (Escherichia coli [12]) was 32 mm and the inhibition zone (IZ) (Escherichia coli [13]) was 30 mm. For the same compound, the inhibition zone (IZ) (Escherichia coli [14]) was 32 mm, the inhibition zone (IZ) (Escherichia coli [15]) was 26 mm and the inhibition zone (IZ) (Escherichia coli [16]) was 32 mm.
With `COc1cc(Cc2cnc(N)nc2N)cc(OC)c1OC` [TRIMETHOPRIM] the MBC (Escherichia coli [17]) was 1 µg/mL (≈ 3.44 µM), the MIC (Escherichia coli [17]) was 0.5 µg/mL (≈ 1.72 µM) and the IZ (Escherichia coli [18]) was 26 mm. The inhibition zone (IZ) (Escherichia coli [19]) was 44 mm, the MBC (Escherichia coli [20]) was 8 µg/mL (≈ 27.6 µM) and the MIC (Escherichia coli [20]) was 2 µg/mL (≈ 6.89 µM). For the same compound, the IZ (Escherichia coli [21]) was 40 mm, the inhibition zone (IZ) (Escherichia coli [22]) was 31 mm and the inhibition zone (IZ) (Escherichia coli [23]) was 32 mm. The inhibition zone (IZ) (Escherichia coli [24]) was 36 mm, the inhibition zone (IZ) (Escherichia coli [25]) was 42 mm and the inhibition zone (IZ) (Escherichia coli [26]) was 30 mm. For the same compound, the MBC (Escherichia coli [27]) was 4 µg/mL (≈ 13.8 µM), the MIC (Escherichia coli [27]) was 2 µg/mL (≈ 6.89 µM) and the MBC (Escherichia coli [28]) was 1 µg/mL (≈ 3.44 µM). The MIC (Escherichia coli [28]) was 0.25 µg/mL (≈ 0.861 µM), the inhibition zone (IZ) (Escherichia coli [29]) was 24 mm and the inhibition zone (IZ) (Escherichia coli [30]) was 36 mm. It also gave an IZ (Escherichia coli [31]) of 33 mm and an IZ (Escherichia coli [32]) of 38 mm.
